The test system of series [1] is Trypanosoma brucei rhodesiense. As to the kind of experiment: Antitrypanosomal activity against Trypanosoma brucei rhodesiense STIB900 infected in rat L6 cells after 72 hrs by alamar blue assay. It is filed as functional, organism-based. Background: The colour change of resazurin is a common sign of viable cells or microbes.
A further series deals with L6. The series can be described thus: Cytotoxicity against rat L6 cells after 72 hrs by alamar blue assay. It is filed as cell-based.
Series [2] in a line: Selectivity index, ratio of EC50 for rat L6 cells to EC50 for Trypanosoma brucei rhodesiense STIB900. The series is classed as toxicity, cell-based. To be noted: for selectivity ratio: L6 cells, read-out: Ratio EC50. The procedure, abridged:
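Ratio of EC₅₀ in L6 cells to EC₅₀ against T. b. rhodesiense STIB900, both from Alamar blue assays.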

Series [3] concerns Trypanosoma brucei brucei. The series can be described thus: Antitrypanosomal activity against wild type Trypanosoma brucei brucei Lister 427 after 3 days by alamar blue assay. It is filed as functional, organism-based. The gist of the method: (§1)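 Bloodstream-form T. b. brucei (wild-type s427; TbAT1-KO, made from s427 by TbAT1 deletion; B48, selected from TbAT1-KO in vitro on pentamidine, lacking functional HAPT1). Cells were exposed to compound for 48 h, then resazurin (Alamar blue) was added for a further 24 h. A single fluorescence reading gave EC50.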

For series [4], the system named is Trypanosoma brucei brucei. The series can be described thus: Antitrypanosomal activity against diminazene aceturate-resistant TbAT1 gene-deficient Trypanosoma brucei brucei AT1-KO after 3 days by alamar blue assay. It is filed as functional, organism-based. The procedure, abridged:
as §1

Series [5] has as its system Trypanosoma brucei brucei. As to the kind of experiment: Resistance factor, ratio of EC50 for diminazene aceturate-resistant TbAT1 gene-deficient Trypanosoma brucei brucei AT1-KO to EC50 for wild type Trypanosoma brucei brucei Lister 427. It is filed as functional. The gist of the method:
(§2)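 Resistance factor is the EC50 in the resistant line (TbAT1-KO or B48) divided by the EC50 in wild-type s427. […] Resistant and wild-type EC50s were compared by Student t-test.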

For series [6], the system named is Trypanosoma brucei brucei. The series can be described thus: Antitrypanosomal activity against diminazene-, pentamidine-, and melaminophenyl arsenical-resistant HAPT1-deficient Trypanosoma brucei brucei B48 after 3 days by alamar blue assay. The series is classed as functional, organism-based. The gist of the method:
as §1

In series [7] the test system is Trypanosoma brucei brucei. As to the kind of experiment: Resistance factor, ratio of EC50 for diminazene-, pentamidine-, and melaminophenyl arsenical-resistant HAPT1-deficient Trypanosoma brucei brucei B48 to EC50 for wild type Trypanosoma brucei brucei Lister 427. The series is classed as functional. The gist of the method:
as §2

A short description of series [8]: Cytotoxicity against human HEK cells after 3 days by alamar blue assay. The series is classed as cell-based, HEK293. The gist of the method:
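Human embryonic kidney cells tested by resazurin (Alamar blue) assay: 48 h with compound, then 24 h more after dye addition, single reading; EC₅₀ derived.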

Series [9] in a line: Selectivity index, ratio of EC50 for human HEK cells to EC50 for wild type Trypanosoma brucei brucei Lister 427. The series is classed as toxicity, cell-based, HEK293. The following applies: for selectivity ratio: HEK cells, read-out: Ratio EC50. The gist of the method:
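Ratio of EC₅₀ in HEK cells to EC₅₀ in wild-type T. b. brucei s427, both from resazurin assays.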

The mark [10] stands for this setting: Trypanosoma brucei, STIB900, 72 h.
The mark [11] stands for this setting: Trypanosoma brucei, Lister 427, 72 h.
The mark [12] stands for this setting: Trypanosoma brucei, AT1-KO, 72 h.

On to `O=C(c1ccc(C[P+](c2ccc(F)cc2)(c2ccc(F)cc2)c2ccc(F)cc2)cc1)c1ccc(C[P+](c2ccc(F)cc2)(c2ccc(F)cc2)c2ccc(F)cc2)cc1.[Br-].[Br-]`, for which the EC50 (commonly the concentration giving half of the maximal effect) in series [1] (setting [10]) was 450 nM; in the series on L6 (Rattus norvegicus, L6, 72 h), 77400 nM; in series [3] (setting [11]), 850 nM; in series [4] (setting [12]), 2100 nM; in series [6] (Trypanosoma brucei, B48, 72 h) it was 1240 nM; in series [8] (Homo sapiens, HEK293, 72 h), more than 300000 nM. Further, the values for the selectivity ratio in [2] and in [9] were 172 and more than 350, respectively. Also, the “Ratio EC50” value in series [5] came out at 2.5; in series [7] it was 1.5.
In the case of `COc1ccccc1[P+](Cc1ccc(Cc2ccc(C[P+](c3ccccc3OC)(c3ccccc3OC)c3ccccc3OC)cc2)cc1)(c1ccccc1OC)c1ccccc1OC.[Br-].[Br-]`, the 50% effective concentration (EC50) in [1] (setting [10]) was determined as 209 nM; in the series on L6 (Rattus norvegicus, L6, 72 h), 1080 nM; in series [3] (setting [11]), 80 nM; in series [4] (setting [12]), 74 nM; in [6] (Trypanosoma brucei, B48, 72 h), 66 nM; in series [8] (Homo sapiens, HEK293, 72 h), 204000 nM. Besides, the selectivity ratio in series [2] was found to be 5; in series [9] it was 2560. The “Ratio EC50” value in series [5] is on record as 0.9; in series [7], 0.8.
With `[Br-].[Br-].c1ccc2c([P+](Cc3ccc(Cc4ccc(C[P+](c5cccc6ccccc56)(c5cccc6ccccc56)c5cccc6ccccc56)cc4)cc3)(c3cccc4ccccc34)c3cccc4ccccc34)cccc2c1`, the EC50 in [1] (setting [10]) worked out at 299 nM; with L6 (Rattus norvegicus, L6, 72 h), 3430 nM; in series [3] (setting [11]), 140 nM; in series [4] (setting [12]), 170 nM; in series [6] (Trypanosoma brucei, B48, 72 h), 140 nM; in series [8] (Homo sapiens, HEK293, 72 h), 163000 nM. Moreover, the results for the selectivity ratio in series [2] and in series [9] were 12 and 1210, respectively. Also, the “Ratio EC50” value in [5] was 1.3; in [7], 1.
As for `CC(C)[P+](Cc1ccc(Oc2ccc(C[P+](c3ccccc3)(c3ccccc3)C(C)C)cc2)cc1)(c1ccccc1)c1ccccc1.[Br-].[Br-]`, the EC50 in series [1] (setting [10]) is 585 nM; in the series with L6 (Rattus norvegicus, L6, 72 h), 5000 nM; in [3] (setting [11]), 330 nM; in series [4] (setting [12]) it was 330 nM; in series [6] (Trypanosoma brucei, B48, 72 h) it was 330 nM; in series [8] (Homo sapiens, HEK293, 72 h), more than 300000 nM. In addition, the selectivity ratio is 8.6 in series [2] and more than 900 in series [9]. Moreover, the “Ratio EC50” value in series [5] and in series [7] was 1 throughout.
On to `Cc1ccc([P+](Cc2ccc(CCCc3ccc(C[P+](c4ccc(C)cc4)(c4ccc(C)cc4)c4ccc(C)cc4)cc3)cc2)(c2ccc(C)cc2)c2ccc(C)cc2)cc1.[Cl-].[Cl-]`, for which the concentration for a half-maximal effect (EC50) in series [1] was determined as 63 nM; in the series with L6 (l6), 1720 nM; in series [3] it was 100 nM; in series [4] it was 66 nM; in [6], 62 nM; in series [8] (hek293), 12700 nM. The “Ratio EC50” value in series [2] (l6) is recorded as 27.3; in [5], 0.7; in series [7] it was 0.6; in series [9] (hek293) it was 127.
On to `CC[P+](Cc1ccc(C(=O)c2ccc(C[P+](CC)(c3ccccc3)c3ccccc3)cc2)cc1)(c1ccccc1)c1ccccc1.[Br-].[Br-]`, for which the concentration giving a half-maximal response (EC50) in [1] (setting [10]) was 554 nM; in the series on L6 (Rattus norvegicus, L6, 72 h), more than 113000 nM; in series [3] (setting [11]), 970 nM; in series [4] (setting [12]) it was 2100 nM; in [6] (Trypanosoma brucei, B48, 72 h), 1760 nM; in series [8] (Homo sapiens, HEK293, 72 h), more than 300000 nM. Besides, the selectivity ratio in series [2] is more than 204; in series [9] it was more than 300. Moreover, the “Ratio EC50” value is recorded as 2.2 in [5] and 1.8 in [7].
Turning to `C[P+](C)(Cc1ccc(CCCc2ccc(C[P+](C)(C)c3ccccc3)cc2)cc1)c1ccccc1.[Br-].[Br-]`, the concentration for a half-maximal effect (EC50) in [1] (setting [10]) was 1220 nM; in the series on L6 (Rattus norvegicus, L6, 72 h) it was 59500 nM; in series [3] (setting [11]), 1270 nM; in [4] (setting [12]) it was 1370 nM; in series [6] (Trypanosoma brucei, B48, 72 h) it was 1090 nM; in series [8] (Homo sapiens, HEK293, 72 h) it was more than 300000 nM. For the same compound, the selectivity ratio was 49 in [2] and more than 230 in series [9]. In addition, the results for the “Ratio EC50” value in series [5] and in series [7] were 1.1 and 0.9, respectively.
With `CCCCCC[P+](CCCCCC)(CCCCCC)Cc1ccc(C(=O)c2ccccc2)cc1.[Br-]`, the concentration for a half-maximal effect (EC50) in [1] (setting [10]) turned out to be 103 nM; in the series with L6 (Rattus norvegicus, L6, 72 h), 1610 nM; in series [3] (setting [11]), 11 nM; in series [4] (setting [12]), 8 nM; in series [6] (Trypanosoma brucei, B48, 72 h) it was 22 nM; in series [8] (Homo sapiens, HEK293, 72 h) it was 13400 nM. The selectivity ratio in series [2] was 15; in series [9] it was 1200. Moreover, the “Ratio EC50” value came out at 0.7 in series [5] and 1.9 in [7].
Turning to `Cc1ccc([P+](CCc2ccc(CCCc3ccc(CC[P+](c4ccc(C)cc4)(c4ccc(C)cc4)c4ccc(C)cc4)cc3)cc2)(c2ccc(C)cc2)c2ccc(C)cc2)cc1.[Cl-].[Cl-]`, the concentration for a half-maximal effect (EC50) in series [1] (setting [10]) came out at 73 nM; in the series with L6 (Rattus norvegicus, L6, 72 h), 645 nM; in series [3] (setting [11]) it was 77 nM; in series [4] (setting [12]), 43 nM; in [6] (Trypanosoma brucei, B48, 72 h) it was 48 nM; in [8] (Homo sapiens, HEK293, 72 h), 5600 nM. The selectivity ratio in series [2] worked out at 8.8; in [9], 73. Moreover, the “Ratio EC50” value in [5] and in [7] was 0.6 each time.
Turning to `Cc1cccc([P+](Cc2ccc(Cc3ccc(C[P+](c4cccc(C)c4)(c4cccc(C)c4)c4cccc(C)c4)cc3)cc2)(c2cccc(C)c2)c2cccc(C)c2)c1.[Br-].[Br-]`, the EC50 in series [1] (setting [10]) came out at 231 nM; with L6 (Rattus norvegicus, L6, 72 h) it was 939 nM; in series [3] (setting [11]), 140 nM; in series [4] (setting [12]), 140 nM; in series [6] (Trypanosoma brucei, B48, 72 h), 130 nM; in series [8] (Homo sapiens, HEK293, 72 h), 72600 nM. Also, the results for the selectivity ratio in [2] and in series [9] were 4 and 524, respectively. Besides, the “Ratio EC50” value in series [5] came out at 1; in series [7] it was 0.9.
As for `Cc1ccc([P+](Cc2ccc(C(=O)c3ccccc3)cc2)(c2ccccc2)c2ccccc2)cc1.[Br-]`, the EC50 in series [1] (setting [10]) is 267 nM; in the series on L6 (Rattus norvegicus, L6, 72 h), 7720 nM; in series [3] (setting [11]), 150 nM; in series [4] (setting [12]), 150 nM; in [6] (Trypanosoma brucei, B48, 72 h), 100 nM; in series [8] (Homo sapiens, HEK293, 72 h) it was 76800 nM. In addition, the results for the selectivity ratio in [2] and in series [9] were 29 and 504, respectively. Besides, the entries for the “Ratio EC50” value in [5] and in [7] were 1 and 0.7, respectively.
In the case of `COc1ccccc1[P+](Cc1ccc(C(=O)c2ccc(C[P+](c3ccccc3)(c3ccccc3OC)c3ccccc3OC)cc2)cc1)(c1ccccc1)c1ccccc1OC.[Br-].[Br-]`, the 50% effective concentration (EC50) came out at 230 nM in [1] (setting [10]); 6400 nM in the series with L6 (Rattus norvegicus, L6, 72 h); 240 nM in [3] (setting [11]); 320 nM in series [4] (setting [12]); 190 nM in series [6] (Trypanosoma brucei, B48, 72 h); 107000 nM in series [8] (Homo sapiens, HEK293, 72 h). In addition, the selectivity ratio in series [2] amounted to 28; in [9] it was 438. Moreover, the entries for the “Ratio EC50” value in [5] and in series [7] were 1.3 and 0.8, respectively.
In the case of `Cc1ccc([P+](Cc2ccc(C(=O)c3ccccc3)cc2)(c2ccc(C)cc2)c2ccc(C)cc2)cc1.[Br-]`, the 50% effective concentration (EC50) came to 81 nM in series [1] (setting [10]); 1350 nM in the series on L6 (Rattus norvegicus, L6, 72 h); 64 nM in [3] (setting [11]); 12 nM in series [4] (setting [12]); 11 nM in [6] (Trypanosoma brucei, B48, 72 h); 32500 nM in series [8] (Homo sapiens, HEK293, 72 h). For the same compound, the selectivity ratio in series [2] worked out at 16.7; in [9], 505. For the same compound, the “Ratio EC50” value in series [5] and in series [7] was 0.2 throughout.

(Values after ChEMBL document CHEMBL2040794, “Synthesis and structure-activity analysis of new phosphonium salts with potent activity against African trypanosomes” (J Med Chem, 2012).)
